Screening results as filed in PubChem.
SUMO HTRF inh = blocks human SUMOylation mediated by UBC9 | P63279 | HTRF SUMOylation assay, SAE1/SAE2 + UBC9, in vitro | actives 0.36% (n = 290,000) | inhibition, % at 35 µM; in the data active = inhibition above about 50%, passing the limit was not always enough
DNMT1 block = inhibitors of human DNMT1; DNMT1 molecular beacon, Hinp1I cleavage, fluorescence; inhibition (reported as % activation of signal), % at 10 µM; actives 0.83% (n = 360,000); P26358; in the data active = inhibition above about 50%
LMPTP block = LMPTP (human) inhibition | P24666 | recombinant LMPTP-A, OMFP fluorogenic substrate, fluorescence intensity | inhibition, % at 20 µM | actives 0.22% (n = 360,000) | AID 651560;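 active = compounds that cut the enzyme signal by at least half of the control window in the single-dose screen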;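 also: plate controls were DMSO wells with enzyme plus substrate for no effect and substrate without enzyme for full effect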
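Buffer or medium: Bis-Tris pH 6.0, DTT, detergent; Assay system: LMPTP-A enzyme; Quantity: 0.625 nM enzyme; Detection: endpoint fluorescence intensity; Times: 50 min dark incubation at room temperature; Controls: substrate-only low control, DMSO enzyme-plus-substrate high control; Doses: single 20 µM dose; Read-out: percent inhibition versus substrate-only and uninhibited controls; Reagent: 400 µM OMFP.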
Scp-1 inhibitor = blocks human Scp-1 phosphatase activity; Recombinant Scp1, phosphopeptide, malachite green phosphate absorbance; inhibition, % at 20 µM; Q9GZU7; actives 0.88% (n = 340,000);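 active = inhibition above about 50% at 20 µM, limit read from the data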;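 also: plate controls were DMSO wells with enzyme for no effect and wells lacking enzyme for full effect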
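Material: truncated SCP-1 phosphatase (76-261aa) / Buffer or medium: 50 mM Tris acetate pH 5.5, 0.005% Tween-20, 10 mM MgCl2 / Compound dosing: one concentration, 20 µM, with 1.0% DMSO / Incubation: 45 min room-temperature reaction, 5 min colour, 30 min stabiliser / Detection: colorimetric free-phosphate detection, absorbance 630 nm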
SUMO1-SIM PPI = modulators of human SUMO1-mediated protein-protein interactions. P63165. SUMO1 binding to a labelled peptide, TR-FRET, 1 h. inhibition, % at 20 µM. actives 0.33% (n = 360,000). AID 602429; in the data active = inhibition above about 37%
Target sequence (P63165 whole entry, looked up): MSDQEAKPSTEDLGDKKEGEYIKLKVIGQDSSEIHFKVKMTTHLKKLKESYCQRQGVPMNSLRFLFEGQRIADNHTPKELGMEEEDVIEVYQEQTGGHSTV
STEP inh = blocks human striatal-enriched tyrosine phosphatase | recombinant STEP, OMFP fluorogenic substrate, fluorescence | inhibition, % at 20 µM | actives 0.25% (n = 360,000) | P54829;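 active = inhibition at 20 µM, scaled per plate between control wells, above about 37%, limit read from the data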;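 also: 0% = DMSO with enzyme and substrate and 100% = substrate only without enzyme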
Target sequence (P54829 whole entry, looked up): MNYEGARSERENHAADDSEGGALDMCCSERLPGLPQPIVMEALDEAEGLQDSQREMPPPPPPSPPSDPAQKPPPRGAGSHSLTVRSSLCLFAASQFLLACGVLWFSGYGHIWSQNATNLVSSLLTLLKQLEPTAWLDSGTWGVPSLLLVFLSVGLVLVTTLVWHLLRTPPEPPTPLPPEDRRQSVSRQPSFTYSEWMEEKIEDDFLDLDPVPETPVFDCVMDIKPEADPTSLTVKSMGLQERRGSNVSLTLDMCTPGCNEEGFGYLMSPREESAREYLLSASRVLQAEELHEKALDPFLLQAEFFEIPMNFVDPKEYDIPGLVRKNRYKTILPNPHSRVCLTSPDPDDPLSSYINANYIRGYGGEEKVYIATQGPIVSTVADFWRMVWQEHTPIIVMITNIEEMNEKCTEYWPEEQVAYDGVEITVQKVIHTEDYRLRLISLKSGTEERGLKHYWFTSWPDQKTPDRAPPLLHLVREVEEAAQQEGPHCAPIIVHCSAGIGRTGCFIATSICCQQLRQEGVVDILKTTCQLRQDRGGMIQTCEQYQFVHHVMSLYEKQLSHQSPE
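Test system: STEP tyrosine phosphatase / Reagent: OMFP at 25 µM / Doses: 20 µM, 1% DMSO / Read-out: percent inhibition scaled to no-enzyme and uninhibited-enzyme controls, plate-pattern corrected / Detection: FITC-channel fluorescence of OMFP product / Medium: Bis-Tris buffer pH 6.0, 2.5 mM DTT, 0.005% Tween 20 / Schedule: 20 min at room temperature, dark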
Scp-1 conf = Scp-1 (human) inhibition, single-dose confirmed; shares compounds with Scp-1 inhibitor; actives 61% (n = 2,500); inhibition, % at 20 µM; AID 540281; recombinant SCP-1 catalytic domain, phosphate release, malachite green absorbance;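 also: plate controls were DMSO with enzyme for no effect and buffer wells lacking enzyme for full effect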
MG interference = interferes with malachite green readout, flagging false Scp-1 hits. shares compounds with Scp-1 inhibitor. Colorimetric interference counterscreen, malachite green absorbance 630 nm. apparent inhibition (interference), % at 20 µM. 2,500 tested, under 10 active. AID 540313;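 also: compounds added after enzyme reaction finished so only phosphate colour detection is probed; plate controls were DMSO wells with completed Scp-1 reaction for no effect and substrate wells lacking enzyme for full effect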
Scp1 DSF = validation of human Scp-1 inhibitors by thermal shift binding | Recombinant SCP1, Sypro Orange thermal shift Tm | shares compounds with Scp-1 inhibitor | actives 25% (n = 1,500) | thermal shift relative to vanadate control, % at 40 µM;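 active = substances whose mean melting-temperature shift, as a percentage of the reference inhibitor's shift, reaches about 5.3%, limit read from the data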;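 also: 0% = Tm of DMSO wells and 100% = Tm with sodium orthovanadate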
Numbers without * were called inactive; · = no result given. A selection: hits, their analogues and other compounds. The true share with any hit is near 1.9%.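 The calls were made as follows, unless noted: active = inhibition of at least 30% at 20 µM; inactive = the rest.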

SMILES	SUMO HTRF inh	DNMT1 block	LMPTP block	Scp-1 inhibitor	SUMO1-SIM PPI	STEP inh	Scp-1 conf	MG interference	others
O=C(O)c1ccc(-c2ccc(/C=C3\NC(=O)N(Cc4ccc(Cl)cc4)C3=O)o2)cc1	37.6	18.9	6.1	42.1	19.1	2.5	·	·
Cc1cc2[nH]c3ccccc3c2c(C)n1	8.0	26.1	16.5	0.5	3.1	-5.7	·	·
Cn1cnc(C(=O)N2CCc3ccccc3C2)c1C(=O)N1CCc2ccccc2C1	·	15.6	-0.2	95.3*	-3.1	-1.9	83.3*	-17.5	Scp1 DSF=-11.7
O=C(COC(=O)CCOc1ccccc1)NCc1ccco1	17.8	22.0	6.4	101.9*	1.6	0.3	57.9*	-13.9	Scp1 DSF=-1.2
O=C(O)CC(Sc1n[nH]c(=S)s1)C(=O)O (stereo not drawn)	9.8	-0.5	-0.7	79.2*	4.7	3.8	35.6*	-18.3	Scp1 DSF=1.0
COc1ccc(N(C(=O)c2ccc(S(=O)(=O)N3CCCC3)cc2)C2C=CS(=O)(=O)C2)cc1 (stereo not drawn)	10.6	0.7	-0.6	-9.5	8.1	-1.3	·	·
COC(=O)c1ccc2cc(OC)cc([N+](=O)[O-])c2n1	·	6.5	0.1	-4.7	-36.8	0.4	·	·
Cc1ccccc1C(=O)OCC(=O)NCc1ccco1	·	9.2	0.0	53.4*	1.0	-1.0	18.0	-9.0
Cc1nc(N/N=C/c2cccc([N+](=O)[O-])c2)cc(N2CCCCC2)n1	·	-8.0	2.8	·	-22.8	4.7	·	·
Cc1ccc2nc(-c3ccc(N4C(=NC(=O)CCC(=O)O)SC5CS(=O)(=O)CC54)cc3)sc2c1 (stereo not drawn)	30.0	56.2*	2.3	51.3*	9.1	-0.4	55.3*	-13.1	Scp1 DSF=-4.0
OCC[C@@H]1C[C@H](O)[C@@H](O)[C@]2(OCCc3cc(C(F)(F)F)ccc32)O1	·	-2.2	-1.7	·	5.8	-2.2	·	·
CCOc1ccccc1CNC(=O)C1CCCN(c2nnc(C)c3c(C)n(-c4ccccc4)nc23)C1 (stereo not drawn)	25.3	2.3	6.1	5.7	46.9*	-1.5	·	·
COc1ccc(C(=O)N/N=C/c2ccc(OC)c(CN3CCCc4ccccc43)c2)cc1	29.2	-11.1	3.4	56.2*	-1.9	3.8	-17.5	-12.6
CC(=O)Oc1ccc(/C=C(\NC(=O)c2ccco2)C(=O)NCc2ccccc2)cc1	-0.9	-0.7	-0.5	53.5*	-5.6	-0.8	-6.2	-5.7
CC1=C(C(=O)N2CCOCC2)CC(CC(=O)NC(c2ccccc2)c2ccccc2)C(=O)N1Cc1ccc(F)cc1 (stereo not drawn)	·	3.0	-0.1	·	3.3	3.5	·	·
CCN(c1ccc(C)c(C)c1)S(=O)(=O)c1ccc2c(c1)CCN2C(=O)CCC(=O)O	19.8	-2.4	-0.5	-6.8	47.1*	1.9	·	·
O=C(Nc1ccc(F)cc1)c1ccc(NC(=O)C2CCCO2)cc1 (stereo not drawn)	16.1	2.2	-1.0	0.1	4.0	0.8	·	·
CC(=O)/C(C[N+]1(C)CCCCC1)=N\O	-24.0	-1.9	-0.7	105.1*	6.1	-2.4	84.4*	-20.8	Scp1 DSF=-6.3
Cc1ccccc1N=C1NC(=O)/C(=C/c2cccn2-c2cccc(C(=O)O)c2)S1	18.2	·	·	65.8*	·	·	65.4*	-7.3	Scp1 DSF=3.8
CCOC(=O)C1=C(C)NC(=O)NC1c1ccc(Br)o1 (stereo not drawn)	-1.5	16.6	-1.5	52.2*	-0.9	-3.1	-8.4	-12.8
Cc1nn(CC(=O)Nc2ccccc2C(F)(F)F)c(=O)c2cccn12	-2.6	-0.8	-0.3	-2.4	-0.3	-3.9	·	·
Cc1ccc(-c2cc(C(=O)N/N=C/c3ccccc3)n[nH]2)o1	-1.0	1.3	0.1	-9.6	-0.6	-1.2	·	·
Fc1ccc2cnc(-c3ccccc3)c(-c3cc(C(F)(F)F)cc(C(F)(F)F)c3)c2c1	·	22.9	3.7	58.5*	9.4	3.1	22.1	-9.0
CCCOCC(O)CCc1n[nH]c(=S)n1-c1ccccc1 (stereo not drawn)	12.2	7.9	0.8	60.2*	-2.3	-1.1	-7.4	-5.7
CSc1ncccc1C(=O)OCC(=O)c1[nH]c(C)c(C(C)=O)c1C	·	7.1	1.4	17.8	-0.2	-0.2	·	·
SMILES	SUMO HTRF inh	DNMT1 block	LMPTP block	Scp-1 inhibitor	SUMO1-SIM PPI	STEP inh	Scp-1 conf	MG interference	others
Cc1cc(C)c2nc(Nc3nc(-c4ccccc4)cc(=O)[nH]3)nc(C)c2c1	6.8	34.5	0.7	1.3	-6.3	-2.2	·	·
CCc1ccc(-c2cc(C)no2)cc1S(=O)(=O)NCCc1ccc(OC)c(OC)c1	13.2	0.0	-0.7	-2.5	-3.9	4.3	·	·
CCN(CC)c1ccc(S(=O)(=O)N2CCCCC2)cc1NC(=O)CSCc1c(C)noc1C	·	-3.0	0.4	-0.1	-0.3	-0.2	·	·
O=C1NC(=Nc2ccccc2)S/C1=C/c1cccs1	19.1	0.8	23.6	75.6*	-10.5	6.5	59.3*	-12.6	Scp1 DSF=2.9
O=C(OCCCc1cc2ccccc2c(=O)o1)c1ccc2c(c1)OCO2	·	3.1	-0.5	-2.7	0.0	2.0	·	·
O=C(CCc1nc2ccccc2c(=O)[nH]1)NNC(=O)c1cccc(Cl)c1	·	2.7	-0.2	62.4*	10.0	1.0	-12.8	-19.7
CC(=O)Nc1ccc(NC(=O)c2ccc(OCc3c(C)noc3C)cc2)cc1	·	5.1	0.4	58.7*	-1.3	-3.0	-13.2	-17.5
Cc1cccc(Nc2ncc3c(n2)CC(c2ccco2)CC3=O)c1 (stereo not drawn)	2.3	-6.6	59.5*	85.5*	-6.5	0.8	-15.3	-11.4
CC1=CC(C)(C)[N+](C)(C)c2ccccc21	9.0	-2.0	-1.1	72.5*	4.0	-1.9	1.7	-8.7
CC1CCCCN1CCNC(=O)C1CC(=O)N(c2ccc(F)c(Cl)c2)C1 (stereo not drawn)	16.4	0.9	-3.0	-3.3	-1.4	3.2	·	·
Cn1c(OCC2CCCO2)nc2cc(-c3ccccc3)sc2c1=O (stereo not drawn)	·	-2.2	-0.1	·	-27.1	4.0	·	·
CCCCCCN(C(=O)CCCCCN1C(=O)NC(c2ccc(-c3ccccc3)cc2)C(C(=O)OCc2ccccc2)=C1C)C(C(=O)NCCCC)c1cccc(C(=O)OC)c1 (stereo not drawn)	13.6	·	·	·	·	·	·	·
Cc1cccc(Nc2nc3c(S(=O)(=O)c4ccccc4)nnn3c3ccccc23)c1	24.7	42.3	0.1	-8.2	-0.4	-0.3	·	·
N#Cc1c(SCC(=O)Nc2cccc(C(F)(F)F)c2)sc2c(O)cc(=O)[nH]c12	-4.8	7.0	13.3	53.9*	12.9	4.9	34.2*	-13.4	Scp1 DSF=8.1*
